Source: ChEMBL document CHEMBL4513216, “Probing the Open Global Health Chemical Diversity Library for Multistage-Active Starting Points for Next-Generation Antimalarials” (ACS Infect Dis, 2020)

Assay: Toxicity liver stage against HepG2, at 10uM
Assay type: cell-based
Design: test concentration 10 uM, cell line HepG2-A16-CD81EGFP
Conditions: human, HepG2-A16-CD81EGFP cells; read-out: INHIBITION
How it was run: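 Uninfected HepG2-A16-CD81EGFP cells, 3 × 10^3 per well, 1536-well, plated on prespotted compound at 10 μM final, parasite-free screening media added to match infected plates; puromycin 10 μM positive, DMSO 0.5% negative; run in parallel with 48 h PbLuc assay at 37 °C, 5% CO2; viability by CellTiter-Glo luminescence, normalized to controls.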

Row | SMILES | cytotoxicity at 10 µM
1 | CCOc1no[n+]([O-])c1-c1ccccc1 | -6.59%
2 | Cn1cc(CN2CCOC(Cc3cccc(F)c3)C2)cn1 (stereo not given) | -2.62%
3 | O=C(C1CC1)N1CC[C@H](c2nc3ccccc3o2)C1 | -4.07%
4 | COc1ccc2c(c1)OC1(CCN(Cc3cccc(C)c3)CC1)CC2=O | 5.5%
5 | O=C(CCc1nnc2ccccn2c1=O)NCc1cccnc1 | -1.74%
6 | CSCCC(Nc1nc(C)cc(C)n1)C(=O)NC1CCCC1 (stereo not given) | -4.87%
7 | O=S(=O)(Nc1cnc(N2CCCC2)nc1)c1ccc(C(F)(F)F)cc1 | 3.15%
8 | O=C(Cc1ccco1)N1CCC2(CCOCC2COCC2CC2)CC1 (stereo not given) | 4.65%
9 | CCN1CCc2cc(C(=O)N(C)C)c(NCC3CC3)nc2CC1 | 4.65%
10 | Cc1nc(CN2C(=O)CCC23CCN(c2ncccc2C)CC3)cs1 | -2.07%
11 | CN(C)CCOCC1CN(C(=O)c2ccccn2)Cc2ccnn2C1 (stereo not given) | -3.55%
12 | CS(=O)(=O)N[C@@H]1CN(Cc2ccoc2)C[C@@H]2CCCO[C@@H]21 | 13.2%
13 | COCC(=O)NCc1cc(=O)n2c(n1)CN(Cc1ccoc1)CCC2 | -124%
14 | CC(C)CCN1C[C@H]2CCN(C(=O)NC3CCCC3)CC[C@H]2S1(=O)=O | 4.87%
15 | Cc1ncsc1CN1CC[C@H]2OCC[C@@]2(C(=O)N2CCCC2)C1 | 7.63%
16 | Cc1cccc(CN2CC3(CCNCC3)OCC2=O)n1 | -21.7%
17 | CC(C)(C)CC(=O)N1CC[C@@H]2[C@H](CC1)N(S(C)(=O)=O)CCS2(=O)=O | -8.68%
18 | Cn1c(=O)n(C)c2nc(Br)c(CC(=O)c3ccccc3)n2c1=O | 0.9%
19 | Cc1ccnc(NC(=O)c2cnc(C3CCCNC3)cn2)c1 (stereo not given) | 3.33%
20 | Cc1cc(N2CCOC(c3ccc(C(N)=O)cn3)C2)ncn1 (stereo not given) | 5.45%
21 | CNc1ccc(CC2CCCN(Cc3c[nH]cn3)C2)nn1 (stereo not given) | -1.71%
22 | Cc1cnc(-c2nc(O)c3c(n2)CN(C(=O)C2CCCC2)CC3)cn1 | -1.39%

Row | SMILES | cytotoxicity at 10 µM
23 | CN1CCN(C(=O)c2cncc(CC3CCCN(C)C3)c2)CC1 (stereo not given) | 7.87%
24 | CN(C)C(=O)C1CN(Cc2cscn2)CCN(S(C)(=O)=O)C1 (stereo not given) | -6.46%
25 | CNC(=O)CN1CCC(CN(C)Cc2ccccc2N(C)C)CC1 | -6.23%
26 | CCN(CC)S(=O)(=O)NCC1COc2ccccc2O1 (stereo not given) | 0.347%
27 | Cc1cc(NC(=O)NCc2nccn2C)ccc1OC(C)C | -2.74%
28 | CC(=O)c1cccc(OCCCC(=O)NC(C#N)CC(C)C)c1 (stereo not given) | -41.3%
29 | CC(C)C(C)NC(=O)CNc1cc2c(cc1Cl)NC(=O)CO2 (stereo not given) | 0.529%
30 | CCn1cnnc1CNC(=O)NCC(C(C)C)N1CCC(C)CC1 (stereo not given) | -4.65%
31 | Cc1ccc(C(=O)N2CCC3(CCCC3)CC2)c(=O)[nH]1 | 2.24%
32 | CC(NC(=O)CNS(C)(=O)=O)c1ccccc1Oc1ccccc1 (stereo not given) | 4.69%
33 | CCOCC(=O)NCc1cc(Br)ccc1OC(F)F | 21.9%
34 | CNC(=O)CN(C)C(=O)c1cc(Cl)c(Cl)n1C | 4.4%
35 | CCOCc1ccc(NC(=O)C(C)C)cc1 | 2.25%
36 | COc1c(Cl)cc(C(=O)NCCNc2ncccn2)cc1Cl | -9.32%
37 | CCOc1ccc(NC2CCN(C(C)C)C2=O)cn1 (stereo not given) | -17%
38 | CCOc1cccc(CCNC(=O)Cc2cccc(O)c2)n1 | -5.26%
39 | CSCC1CCN(C(=O)c2ccccc2NCc2cccnc2)C1 (stereo not given) | -3.33%
40 | CCc1ccc(CCn2cnc(C#N)n2)cc1 | -0.224%
41 | Cc1ccc(C(=O)NCC2CCCCO2)c(=O)[nH]1 (stereo not given) | -0.628%
42 | Cc1nsc(N2CCN(C(=O)Nc3cccc(C#N)c3)CC2)n1 | -18.7%
43 | CN(c1ccc(CNc2c(Cl)cccc2C#N)cc1)S(C)(=O)=O | -66.9%
44 | FC(F)(F)C1CCc2nnc(CNCc3ccsc3)n2C1 (stereo not given) | 0.847%

Row | SMILES | cytotoxicity at 10 µM
45 | O=C(NCC(F)(F)F)NC1CCCc2c1cnn2CCO (stereo not given) | 4.44%
46 | Cc1cc(C)c2c(OCC(=O)NC(C)C)nn(C)c2n1 | -7.25%
47 | Cn1cc(C2COC3(CCN(C(=O)c4cccn4C)CC3)C2)cn1 (stereo not given) | -75.4%
48 | O=C(c1cscn1)N1CCC[C@]2(C[C@@H](OCC3CC3)CO2)C1 | -69.9%
49 | CC(C)NC(=O)c1cc2c(c3ccccc3n2C)n1C(=O)N(C)C | -79.4%
50 | Cc1ccc(C(=O)N2CCO[C@H]3[C@H](OCC4CCOCC4)CC[C@@H]32)o1 | 4.28%
51 | COCC(=O)N1CCCC2(CCN(c3ccsc3)C2=O)C1 (stereo not given) | 6.66%
52 | c1ccc(CN2C[C@@H]3OCCN(CC4CCCO4)[C@@H]3C2)nc1 (stereo not given in full) | 0.616%
53 | CN(CCc1ccccc1)C(=O)CN1C(=O)OC[C@@H]1c1ccccc1 | -47%
54 | CCCc1n[nH]c(=O)n1Cc1ccccc1F | 2.24%
55 | Cc1ccccc1C1CCN(CCNC(=O)CS(C)(=O)=O)C1 (stereo not given) | -49.5%
56 | COc1cccc2c1OCC(C(=O)N(Cc1ccncc1)CC(C)C)C2 (stereo not given) | -13.9%
57 | Cc1cc(CNC(=O)C(c2ccc(F)cc2)N(C)C)n[nH]1 (stereo not given) | -15%
58 | O=C(N[C@H]1COC[C@@H]1N1CCCC1)c1csc(Cc2ccccc2)n1 | -30.2%
59 | Nc1ncc(C(=O)N2CCCC(N)CC2)c(-c2ccccc2)n1 (stereo not given) | -132%
60 | CNS(=O)(=O)CCn1cc(-c2cc3c(cc2OC)CCC3)nn1 | -2.12%
61 | O=C1CC(NS(=O)(=O)N2CCOCC2)CN1Cc1ccc(F)cc1 (stereo not given) | -11%
62 | COCc1nc(C2CC2)nn1-c1ccccc1Cl | -0.808%
63 | Cc1ccsc1-c1cc(C(=O)O)cc(S(=O)(=O)NCc2ccccn2)c1 | -63.8%
64 | CC[C@@H](c1ccccc1)n1c(C2CC2)n[nH]c1=O | -8.67%
65 | CN(Cc1nccn1C)c1nccc(N2CCCC(O)C2)n1 (stereo not given) | -8.29%
66 | CN(C)CC1(O)CCCN(C(=O)c2cnc(-c3ccccn3)nc2)C1 (stereo not given) | -5.53%

Row | SMILES | cytotoxicity at 10 µM
67 | NC(=O)c1cncc(-n2ccc(-c3cnccn3)n2)c1 | -11.9%
68 | O=C(c1cc(Br)ccc1Cl)N1CCN(Cc2ccco2)CC1 | -49.4%
69 | CCn1c(CC2CCN(S(=O)(=O)c3cccc(C)c3)CC2)nn(C)c1=O | 2.01%
70 | CCC[C@@H]1CN(Cc2ccc(C(F)(F)F)nc2)C[C@H]1NS(C)(=O)=O | 10.5%
71 | Cc1ncc(CC(=O)N2CCC(N3C[C@@H](C)O[C@@H](C)C3)CC2)c(=O)[nH]1 | 3.26%
72 | Cc1nc(-c2ccccc2)n(CC(=O)NC2CCCCC2)n1 | -1.16%
73 | CCOc1ccc(CC(=O)N2CCCC(n3nc(C)nc3C)C2)cc1 (stereo not given) | -3.18%
74 | Cc1cnn(CC2CN(Cc3ccc(C(N)=O)cc3)CCO2)c1 (stereo not given) | -2.28%
75 | CC(C)Cc1cc(NC(=O)c2ccccn2)n(C)n1 | -7.22%
76 | Cc1cc(C(=O)N2CCCC2)ccc1NCC(=O)N1CCCCC1C (stereo not given) | 5.12%
77 | Cc1nn(C)c(Cl)c1C1CCCN1Cc1nc(C2CC2)no1 (stereo not given) | -6.42%
78 | CC(C)c1ncc2c(n1)CN(CC(=O)Nc1ccncc1)CC2 | -3.23%
79 | CSc1nccn1-c1cccc(C(=O)NCCN2CCS(=O)(=O)CC2)c1 | -3.97%
80 | CCn1cc(NC(=O)C2CCN(CC(=O)NCC(C)C)CC2)cn1 | -7.52%
81 | NC(=O)CC1CCCCN1C(=O)c1cccc(C(F)(F)F)c1 (stereo not given) | -1.03%
82 | O=C(NCCNc1cnccn1)N1CCCC(N2CCCC2)C1 (stereo not given) | -3.12%
83 | COCCN1CCN(CC(C)(O)c2cccc(C(F)(F)F)c2)CC1 (stereo not given) | -24.2%
84 | CCc1ccc(OCC(O)CN2CCN(CC)CC2)cc1 (stereo not given) | -6.54%
85 | CS(=O)(=O)NC1CCCN(C(=O)Nc2cccnc2)C1 (stereo not given) | -14.2%
86 | COc1ccc(CNCc2ccnc(N3CCCCC3)c2)cc1OC | 0.222%
87 | CC(=O)c1cccc(OCC(=O)NS(=O)(=O)c2ccc(C)s2)c1 | -8.29%
88 | Cc1cccc(NC2CCN(C(=O)Nc3cc(C)on3)CC2)n1 | -13.7%

Row | SMILES | cytotoxicity at 10 µM
89 | Cc1cc(CN2CCN(c3nn4cc(C)nc4s3)CC2)on1 | 6.4%
90 | Cc1cnn(C2CCCN(C(=O)c3ccnc(-n4ccnc4)c3)C2)c1 (stereo not given) | -1.88%
91 | O=C(NCc1cccnc1)C1CC(=O)N(CC2CC2)C1 (stereo not given) | -3.46%
92 | O=C(NCCCn1cncn1)NCC(c1ccccc1)N1CCCC1 (stereo not given) | -3.99%
93 | CC1CCN(C(=O)CN(Cc2ccco2)C2CC2)CC1 | -4.74%
94 | CN(Cc1ncc(-c2ccccc2)o1)CC1CCCN1c1cccnn1 (stereo not given) | 3.75%
95 | Cc1ncc(CN(C)CCO)c2cc(C(=O)c3ccc(Br)cc3)oc12 | -0.227%
96 | Cc1ccc(C2(CN3CCN(Cc4cn(C)nc4C)CC3)CC2)cc1 | 1.74%
97 | COc1ccc(Cn2c(C3CCNCC3)cc3cccnc32)cc1 | -4.45%
98 | O=C(COc1ccccc1)N1C[C@@H](O)[C@H](N2CCCC2)C1 | -6.54%
99 | CCN1CCCC12CCN(C(=O)c1ccsc1)CC2 | -152%
100 | CN(Cc1ccco1)Cc1cncc2c1CCN(c1ncccn1)C2 | -6.42%
101 | COCCN1CCN(Cc2ccncc2)c2ncccc2C1 | -70.9%
102 | Cn1cccc1C(=O)N1C[C@@H]2CCN(c3cccnc3)C[C@@H]2C1 | -58.3%
103 | O=C([C@H]1C[C@H]2OCC[C@H]2N(Cc2cccnc2)C1)N1CCCCO1 | -69.8%
104 | CCOCCN1Cc2ncn(C)c2C(COCC2CCOCC2)C1 (stereo not given) | -70.6%
105 | O=C1C[C@H]2[C@@H](CCN2C(=O)Cc2cccs2)N1Cc1ccncc1 | 6.12%
106 | CN(Cc1ccccc1)C1COC2(CCN(Cc3nccs3)CC2)C1 (stereo not given) | -19.5%
107 | Cc1cccc(C(=O)N2CC(C(=O)NCC3CC3)C3(CCOCC3)C2)n1 (stereo not given) | 2.11%
108 | O=C(c1ccco1)N1C[C@H]2CCCN(Cc3cccs3)[C@H]2C1 | 5.71%
109 | CC(C)CN1CC[C@@H]2[C@H](CC1)N(C(=O)c1ccccc1)CCS2(=O)=O | -128%
110 | O=C1C[C@@H]2CC[C@H](CN1)N2C1CCOCC1 | -5.1%
